Bioassay records deposited in PubChem by Sanford-Burnham Center for Chemical Genomics.
Only some compounds are listed: those with a hit (about 3% of all), similar ones and a draw of the others.
UBC13 inh = UBC13 polyubiquitin chain formation inhibitors, primary screen, biochemical, TR-FRET, uHTS; Ubiquitin-conjugating enzyme E2 N (Homo sapiens), P61088; inhibition, % at 20 µM; 0.47% of 330,000 active; AID 485273, 2010; in the data active means inhibition above about 45%, passing the limit was not always enough
Target sequence (P61088 whole entry, looked up): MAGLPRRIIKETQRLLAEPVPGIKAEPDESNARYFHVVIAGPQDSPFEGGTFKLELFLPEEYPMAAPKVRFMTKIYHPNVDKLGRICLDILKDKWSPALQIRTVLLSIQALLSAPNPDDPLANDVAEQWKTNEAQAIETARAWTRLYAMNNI
SENP6 inh = SENP6 protease inhibitors, primary screen, biochemical, luminescence, uHTS | Sentrin-specific protease 6 (Homo sapiens), Q9GZR1 | Recombinant SENP6 catalytic domain, aminoluciferin luminescence | inhibition, % at 10 µM | 1.8% of 330,000 active;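 active means inhibition above about 50% at the single tested dose, limit read from the data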
Target sequence (Q9GZR1 628-1112 limits assumed): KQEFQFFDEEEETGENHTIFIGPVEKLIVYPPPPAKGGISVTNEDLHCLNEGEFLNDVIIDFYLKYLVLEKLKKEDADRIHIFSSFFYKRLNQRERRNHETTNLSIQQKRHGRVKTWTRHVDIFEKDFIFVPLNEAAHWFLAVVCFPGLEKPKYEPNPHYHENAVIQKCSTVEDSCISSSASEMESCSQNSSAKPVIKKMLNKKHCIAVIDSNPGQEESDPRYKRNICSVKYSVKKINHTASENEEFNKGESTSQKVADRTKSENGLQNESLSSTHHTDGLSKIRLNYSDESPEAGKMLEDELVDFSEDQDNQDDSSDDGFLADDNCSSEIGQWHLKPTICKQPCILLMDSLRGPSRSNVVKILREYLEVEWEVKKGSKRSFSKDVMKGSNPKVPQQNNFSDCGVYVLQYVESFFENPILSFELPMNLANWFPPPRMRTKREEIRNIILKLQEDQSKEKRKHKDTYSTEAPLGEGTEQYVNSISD
Apaf-1 inh = inhibitors of human Apaf-1 apoptosome, primary screen, biochemical, DEVD-Rh110 fluorescence, uHTS; inhibition, % at 20 µM; reconstituted apoptosome caspase-3 activity; 0.71% of 330,000 active; active means inhibition of at least 40% at 20 µM
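Assay system – apoptosome proteins · Medium – Hepes buffer, pH 7.5 · Also added – cytochrome c with DEVD-Rh110 · Timing – 30 min compound preincubation, 50 min activation, room temperature · Detection – Rh110 fluorescence, excitation 480 nm, emission 540 nm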
SENP7 block = SENP7 protease inhibitors, primary screen, biochemical, luminescence, uHTS | Sentrin-specific protease 7 (Homo sapiens), Q9BQF6 | recombinant SENP7, Z-RLRGG-aminoluciferin luminescence, 40 min | inhibition, % at 5 µM | 1.5% of 330,000 active | AID 434973, 2010;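 active means inhibition above about 50% at the single test dose, limit read from the data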
SENP8 block-1 = SENP8 protease inhibitors, primary screen, biochemical, luminescence. inhibition, % at 10 µM. AID 2540, 2010. 1.2% of 330,000 active. Sentrin-specific protease 8 (Homo sapiens), Q96LD8. purified SENP8, Z-RLRGG-aminoluciferin cleavage; in the data active means inhibition above about 50%
SENP8 block-2 = human SENP8 protease inhibitors, primary screen, biochemical, fluorescence, Nedd8 protein substrate, uHTS. 0.64% of 360,000 active. recombinant SENP8. AID 602440, 2012. inhibition, % at 20 µM. Sentrin-specific protease 8 (Homo sapiens), Q96LD8; in the data active means inhibition mostly above about 40%, no sharp cut-off; inactive means mostly below about 27%
Apaf-1 inh conf2 = Apaf-1 inhibitors, single-dose retest, confirmation, biochemical, fluorescence, DEVD-Rh110, 20 µM; 25% of 1,800 active; reconstituted apoptosome, caspase-3 DEVD-Rh110 fluorescence; AID 504614, 2011; shares compounds with Apaf-1 inh; inhibition, % at 20 µM;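 active means mean inhibition of at least 40% at 20 µM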
Rh110 quench = Rh110 fluorescence interference by putative Apaf-1 inhibitors, confirmation, artefact control for Apaf-1 inhibitor project, biochemical, 20 µM. activation (fluorescence interference), % at 20 µM. shares compounds with Apaf-1 inh. 1,800 tested, under 10 active. AID 504615, 2011. quenched caspase reaction;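 active means signal rise of 40% or more at 20 µM, treated as a fluorescence artifact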
Fluor interf inh = fluorescence interference of Apaf-1 inhibitor hits, dose response, artefact control for Apaf-1 inhibitor project; shares compounds with Apaf-1 inh; IC50, µM; fluorescence interference counterscreen, Apaf-1 assay format; 460 tested, under 10 active; AID 588538, 2011; call rule not given here
Large screens that a line does not name were inactive (follow-up assays come after a bar, where shown).

Cc1cc(NC(=O)c2ccc(NC(=O)c3cccs3)cc2)no1	none
Cn1c(=O)c2cc(NC(=S)NC3CCCCC3)ccc2n1Cc1ccc(Cl)cc1	none (no result: UBC13 inh, SENP6 inh, Apaf-1 inh, SENP7 block, SENP8 block-1)
CCN1CCN(c2ccc(NC(=O)c3cc4ccccc4cc3OC)cc2C)CC1	Apaf-1 inh 51.1 | Apaf-1 inh conf2 inactive | Rh110 quench inactive
O=c1cc(-c2ccccc2)oc2ccc(Cl)cc12	none (no result: UBC13 inh, SENP6 inh, Apaf-1 inh, SENP7 block, SENP8 block-1)
O=C1C(=O)c2ccc(-c3ccccc3)cc2-c2ccccc21	SENP6 inh 89, Apaf-1 inh 98, SENP7 block 91, SENP8 block-1 58, SENP8 block-2 100 | Apaf-1 inh conf2 100 | Rh110 quench inactive | Fluor interf inh inactive
Cc1cc(C)c(S(=O)(=O)/N=C2\C=C(Nc3ccc(C(=O)O)cc3)C(=O)c3ccccc32)c(C)c1	SENP6 inh 89, Apaf-1 inh 89, SENP8 block-1 88, SENP8 block-2 57 | Apaf-1 inh conf2 92 | Rh110 quench inactive | Fluor interf inh inactive
CCCCCn1c(NC(=O)c2ccco2)c(S(=O)(=O)c2ccc(C)cc2)c2nc3ccccc3nc21	Apaf-1 inh 62.8 | Apaf-1 inh conf2 inactive | Rh110 quench inactive
COC(=O)C1=C(C)N(Cc2ccccc2)C(=NCc2ccccc2)N[C@H]1c1ccccc1	Apaf-1 inh 47 | Apaf-1 inh conf2 inactive | Rh110 quench inactive
O=C(CCn1c2c(c3ccccc31)CCCC2)NNC(=O)c1ccc(Cl)c([N+](=O)[O-])c1	Apaf-1 inh 88.6 | Apaf-1 inh conf2 87.1 | Rh110 quench inactive | Fluor interf inh inactive
Cn1c(=O)c2c(nc(CN3CCc4ccccc4C3)n2Cc2cccc(Cl)c2)n(C)c1=O	Apaf-1 inh 51.4 | Apaf-1 inh conf2 inactive | Rh110 quench inactive
CCc1nc2ccc(C(=O)Nc3cccc(NS(C)(=O)=O)c3)cn2c1N(C)CCN1CCOCC1	none (no result: UBC13 inh, SENP6 inh, Apaf-1 inh, SENP7 block, SENP8 block-1)
C[C@@H]1CCCCO[C@H](CN(C)C(=O)Nc2ccc3c(c2)OCO3)[C@H](C)CN([C@@H](C)CO)C(=O)c2cc(NS(=O)(=O)c3ccc(Cl)cc3)ccc2O1	none (no result: UBC13 inh, SENP6 inh, Apaf-1 inh, SENP7 block, SENP8 block-1)
c1ccc2c(c1)CC/C2=N/Nc1nc2ccccc2[nH]1	Apaf-1 inh 57.1 | Apaf-1 inh conf2 inactive | Rh110 quench inactive
O=C(C[C@@H]1C[C@H]2c3cc(NC(=O)c4cccnc4)ccc3O[C@H]2[C@H](CO)O1)NCc1ccc(Oc2ccccc2)cc1	none (no result: UBC13 inh, SENP6 inh, Apaf-1 inh, SENP7 block, SENP8 block-1)
Cc1noc(C)c1COc1ccccc1C(=O)N1CCN(c2cccc(Cl)c2)CC1	Apaf-1 inh 51.8 | Apaf-1 inh conf2 inactive | Rh110 quench inactive
C[C@]12CC[C@H](O)CC1=CCC1C2CC[C@@]2(C)C1CC[C@@H]2NCc1ccccc1 (some centres undefined)	none (no result: UBC13 inh, SENP6 inh, Apaf-1 inh, SENP7 block, SENP8 block-1)
COc1ccccc1C(C(=O)c1ccccc1)c1ccc(O)cc1 (centres undefined)	none (no result: UBC13 inh, SENP6 inh, Apaf-1 inh, SENP7 block, SENP8 block-1)
CC(C)S(=O)(=O)N1CCCC(c2cc(C(=O)Nc3ccc(F)c(Cl)c3)no2)C1 (centres undefined)	none (no result: UBC13 inh, SENP6 inh, Apaf-1 inh, SENP7 block, SENP8 block-1)
COC(=O)CCC(=O)OC1(C)C(=O)C=C2C=C(C3CC3)N(C3CC3)C=C2C1=O (centres undefined)	Apaf-1 inh 54 | Apaf-1 inh conf2 inactive | Rh110 quench inactive
O=[N+]([O-])c1cc(Br)c(O)c(C=Nc2ccc(N3CCOCC3)cc2)c1	Apaf-1 inh 68 | Apaf-1 inh conf2 inactive | Rh110 quench inactive
O=C(O)c1cc(C2CC2)nn1-c1ccccc1	none
Clc1ccc2nc(-c3ccccc3)c(CC3CCCCC3)n2c1	none (no result: UBC13 inh, SENP6 inh, Apaf-1 inh, SENP7 block, SENP8 block-1)
CCCOc1cc(NCc2ccccc2)c2ncn(C(C)C)c2c1	Apaf-1 inh 44 | Apaf-1 inh conf2 54 | Rh110 quench inactive | Fluor interf inh inactive
O[C@H]1C[C@H](c2ccccc2)N(Cc2cccs2)C[C@@H]1n1cc(C2CC2)nn1	none (no result: UBC13 inh, SENP6 inh, Apaf-1 inh, SENP7 block, SENP8 block-1)
CC1(C(=O)NS(=O)(=O)C2CC2)CCCN(C(=O)c2ccc3ccccc3c2)C1 (centres undefined)	none (no result: UBC13 inh, SENP6 inh, Apaf-1 inh, SENP7 block, SENP8 block-1)
CCOC(=O)CNC(=O)CSc1nc(C(C)C)nc2c1cnn2-c1ccccc1	none (no result: UBC13 inh, SENP6 inh, Apaf-1 inh, SENP7 block, SENP8 block-1)
O=c1cc(-c2ccsc2)oc2cc(-c3ccc4c(c3)OCO4)ccc12	none
Nc1nc(O)c(N=Nc2ccc(S(N)(=O)=O)cc2)c(=O)[nH]1	none (no result: SENP8 block-2)
O=C(Nc1ccc(N2CCOCC2)cc1)c1ccc2nc(-c3ccco3)c(-c3ccco3)nc2c1	none
CCc1ccc(S(=O)(=O)/N=C2\C=C(Nc3ccc(O)cc3)C(=O)c3ccccc32)cc1	SENP6 inh 89.1, Apaf-1 inh 95.1, SENP7 block 66.9, SENP8 block-1 90.7, SENP8 block-2 101.4 | Apaf-1 inh conf2 95.9 | Rh110 quench inactive | Fluor interf inh inactive
CCCCCNC(=O)C(c1cccc2ccccc12)n1c(=O)c(-c2cc3ccccc3[nH]2)nc2ccccc21 (centres undefined)	none (no result: UBC13 inh, SENP6 inh, Apaf-1 inh, SENP7 block, SENP8 block-1)
COc1ccccc1NC(=O)c1nc[nH]c1C(=O)Nc1ccccc1OC	Apaf-1 inh 95 | Apaf-1 inh conf2 inactive | Rh110 quench inactive
COCCCNc1nc2c(-c3ccc(Cl)cc3)nnn2c2ccccc12	UBC13 inh inconclusive
CCOc1ccc(-c2nnc(-c3ccc(OC)cc3)o2)cc1	none
CCN(CC)CCN(C)C(=O)c1[nH]c(C(F)(F)F)nc1-c1ccccc1	none (no result: UBC13 inh, SENP6 inh, Apaf-1 inh, SENP7 block, SENP8 block-1)
CN(CC(=O)Nc1ccc(Cl)c(C(F)(F)F)c1)C(=O)CC1Sc2ccccc2NC1=O (centres undefined)	Apaf-1 inh 50.9 | Apaf-1 inh conf2 46.6 | Rh110 quench inactive | Fluor interf inh inactive
COc1cccc(-c2sc3ccc(OC)cc3c2-c2ccc(OCCN3CCCC3)cc2)c1	Apaf-1 inh 70 (no result: UBC13 inh, SENP6 inh, SENP8 block-1) | Apaf-1 inh conf2 inactive | Rh110 quench inactive
COc1ccccc1-n1c(N)c(C(=O)NCC2CCCO2)c2nc3ccccc3nc21 (centres undefined)	Apaf-1 inh 68.7 | Apaf-1 inh conf2 inactive | Rh110 quench inactive
